{"source": "the RNAGym collection of RNA variant scans (doi:10.1126/science.aae0568)", "parents": {"B1": {"name": "tRNA (parent)", "chain": "GUUCCGUUGGCGUAAUGGUAACGCGUCUCCCUCCUAAGGAGAAGACUGCGGGUUCGAGUCCCGUACGGAACG"}}, "note": "Fewer inactive variants are shown than the library holds.", "data": [{"variants_of": "B1", "assay": "yeast fitness relative to wild type (ratio to wild type); higher = fitter; tRNA-Arg(CCU), competitive growth, 37 C, YPD", "summary_of_the_method": "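Genotype frequency changes were the basis for Darwinian fitness relative to wild type. The frequencies came from 100-nucleotide paired-end sequencing of gene amplicons from the start population and each end population of pooled yeast strains with tRNA-Arg(CCU) gene variants at the native locus. Competition ran in YPD at 37°C for 24 hours in six replicates, genotypes needed ≥ 100 starting reads, and estimates < 0.5 were set to 0.5.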", "values": [{"variant": "GUUCGGUUGGCGUAAUGGUAACGCGUUUCCCUCAUAAGGAGAAGACUGCGAGUUCGAGUCCCGUACGGAACG", "note": "[C5G C27U C34A G51A]", "yeast fitness": "≤ 0.5"}, {"variant": "GUUCGGGUGGCGUAAUGGUAACGCGUCUCCCCCCUAAGGAGAAGACUGCGGGUUCGAGUCCCGUACGGAACG", "note": "[C5G U7G U32C]", "yeast fitness": 0.604}, {"variant": "GUUUCGUUGGCGUAAUGGUACCGCAUCUCAGCCCUAAGGACAAGACUGCGGGUUCGAGUCCCGUACGGAACG", "note": "[C4U A21C G25A C30A C31G U32C G41C]", "yeast fitness": "≤ 0.5"}, {"variant": "GUCCCGUUGGCGUAAUGGUAACGAGUCUCCCUCCUAAGGAGAGGACUGCGGAUUCGAAUCCCGUACGGAACG", "note": "[U3C C24A A43G G52A G58A]", "yeast fitness": "≤ 0.5"}, {"variant": "GUACCGUUGGCGUAAUGGUAACGCGUCUCGCUCCUAAGGAGAAGACUGCGGGUUCGAGUCCCGUAGGGAACG", "note": "[U3A C30G C66G]", "yeast fitness": "≤ 0.5"}, {"variant": "GUUCCGUUGGCGUAAUGGUAACGCGUCUUCCUCGUAAGGAGAAGACUGCGGGUUCGAGUCCCGUGCGGAACG", "note": "[C29U C34G A65G]", "yeast fitness": 0.668}, {"variant": "GUUCCGUUGGCGUAAUAGUAACGCGUCUCCCUCCUAAGGAGAAGACCGCGGGUUCGGGUCCCGUACGGUACG", "note": "[G17A U47C A57G A69U]", "yeast fitness": "≤ 0.5"}, {"variant": "GUUCCGUUGGCGUAGUGGUAACGCAUAUCCCUCCUAAGGAGAAGACUGCAGGUUCGAGUCCCGUACGGAACG", "note": "[A15G G25A C27A G50A]", "yeast fitness": 0.592}, {"variant": "GUUCCGUUGGCGUAAUGGUAACGCGUCUCGCUCCUAAGGAGAAGACUGCGGGUUCGGGUCCCGUACGGAACG", "note": "[C30G A57G]", "yeast fitness": 0.616}, {"variant": "GUUCCGUUGGUGUAAUGGUAACGCGUCACCCUCCUAAGGAGAAGACUGCGGGUUCGAGUCCCGUACGGCACG", "note": "[C11U U28A A69C]", "yeast fitness": 0.58}, {"variant": "GUUCCGUUGGCGUAAUGGUAACGCGUCUCCCUCCUAAGGACAAGACUGCGGGUUCGAAUCACGUACGGAACG", "note": "[G41C G58A C61A]", "yeast fitness": "≤ 0.5"}, {"variant": "GUUCCGUUGGCGUAAUGGUAACGCGUCUCCCUCCUAAGGAGAGGACAGCGGGUUCGAGUCCCGUACGGAACG", "note": "[A43G U47A]", "yeast fitness": 0.88}, {"variant": "GUUCCGUUGGCGUACUGGUAACGCGUCUCCCUCCUAAGGUGAAGACUGCGGGUUCGAGUCCCGUACGGAUCG", "note": "[A15C A40U A70U]", "yeast fitness": 0.563}, {"variant": "GCUCCGUUGGCCUAAUGGUAACGCGUCUCCCUCCUAAGGCGAAGACUGCGGGUUCGAGUCCCGUACGGAACG", "note": "[U2C G12C A40C]", "yeast fitness": "≤ 0.5"}, {"variant": "GUUCCGUUGGCGUAACGGUAACGCAUAUUCCUCCUAAGGAGAAAACUGCGGGUUAGAGUCCCGUACGGAACG", "note": "[U16C G25A C27A C29U G44A C55A]", "yeast fitness": "≤ 0.5"}, {"variant": "GUUCCAUUGGCGUAAUGGUAAGGCGUCUCCCUCCUAAGGAGAAGACUGCGGGUUCGAGUACUGUACGGAACG", "note": "[G6A C22G C60A C62U]", "yeast fitness": "≤ 0.5"}, {"variant": "GUUCCGUCGGCGUAAUGGUAACGCGUCUCCCUCCUAAAGAGAAGACUGCGGAUUCGAGUCCCGUACGGAACG", "note": "[U8C G38A G52A]", "yeast fitness": "≤ 0.5"}, {"variant": "GUUCCGUUGGCGUAAUGGUAACGCGUCUCUCUCCUAAGGAGACGACGGCGGGUGCGAGUCCCGUACGGAACG", "note": "[C30U A43C U47G U54G]", "yeast fitness": 0.85}, {"variant": "GUUCCGUUGACGUAAUGGUUACGCGUCUCCCUCCCAAGGAGAAGACUCCGGGUUCGAGUCCCGUACGGAACG", "note": "[G10A A20U U35C G48C]", "yeast fitness": 0.723}, {"variant": "GUUCCGUUGGCGUAAUGCUAACGCGUCUCCCUCCUAAGGCGAAGACUGGGGGUUCGAGUCCCAUACGGAACG", "note": "[G18C A40C C49G G63A]", "yeast fitness": 0.553}, {"variant": "GUUCCGUUGCCGUAAUGGUAACGCGUCUCCCUCCUAAGGAGAAGACUGCAGGUUCGAGACCCGUACCGAACG", "note": "[G10C G50A U59A G67C]", "yeast fitness": "≤ 0.5"}, {"variant": "GUUCCGUUGGCGUAAUGGUCACGCGUCUUCCUCCUAAGGAGAAGACUGCGGGUUCGAGUCCCGUACGGAACG", "note": "[A20C C29U]", "yeast fitness": 0.715}, {"variant": "GUUCCGUUGGCGUAAUGGUAACGCGUCUACCUCCUAAGGAGAAGACUGCGGGUUCGAGUCCCGUACGGCACG", "note": "[C29A A69C]", "yeast fitness": 0.679}, {"variant": "GUUCCGUAGGUGUAAUGGUCACGCGUCUCCCUCCUAAGGAGAAGACUGCGGGUUCGAGUCCCGUACGGAUCG", "note": "[U8A C11U A20C A70U]", "yeast fitness": "≤ 0.5"}, {"variant": "GUUGCGUUAGCGUAAUGGUAACGCGUCUCCCUCCUAAGAAGAAGACUGCGGGUUCGAGUCCCGUACGGAACG", "note": "[C4G G9A G39A]", "yeast fitness": 0.576}, {"variant": "GUUCUGUUGGCGUAAUGGUAACGCGUCUCCCUCCUAAGGAGAAGACGGCCGGUUCGAGUCCCGUACGGAACG", "note": "[C5U U47G G50C]", "yeast fitness": 0.575}, {"variant": "GUUCUGUUGGGGUAAUGGUAACGCGUCUCCCUCCUAAGGAGAAGACUGCGAGUUCGAGUCCCGUACGGAACG", "note": "[C5U C11G G51A]", "yeast fitness": "≤ 0.5"}, {"variant": "GUUCCGUUGGCGUAAUGGUAACGCGUCUCCCUCCUAAAGAGAGGACUGCGGGUUCGAGUCCCGUACGGACCG", "note": "[G38A A43G A70C]", "yeast fitness": 0.584}, {"variant": "GUUCCGUUGGCGUAAUGGUAACGCGUUUCCCUCCUAAGGAGAAAACUGCGGAUUCGCGUCCCGUACGGAACG", "note": "[C27U G44A G52A A57C]", "yeast fitness": 0.538}, {"variant": "GUUCCGUUGGCGUAAUGGUAACGCGUCUCCCUCCUAACGAGAAGACUGCGGGUUCGAGUCCUGUACGGAACG", "note": "[G38C C62U]", "yeast fitness": 0.687}, {"variant": "GUUCCGUUGGCGUAAUGGUAACGCGUUUCCCUCCUAUGGAGAAGACUGUGGGUUCGAGUCCCGUACGGAACG", "note": "[C27U A37U C49U]", "yeast fitness": 0.549}, {"variant": "GUUACGUUGGCGUAAUGGCAACGCGUCUCCCUCCUAAGGAGGAGACUGCGGGUUCGAGUGCCGUACGGAACG", "note": "[C4A U19C A42G C60G]", "yeast fitness": "≤ 0.5"}, {"variant": "GGUCCGUUGGCGUAAUGGUAACGCGUCUCCCUCCUACGGAAAAGACUGUGGGUUCGAGUGCCGUACGGAACG", "note": "[U2G A37C G41A C49U C60G]", "yeast fitness": 0.51}, {"variant": "GUUCAGUUGGCGUAAUGGUAACGCGUCUCCCUGAUAAGGCGAAGACUGCGGGUUCGAGUCCCGUACAGAACG", "note": "[C5A C33G C34A A40C G67A]", "yeast fitness": "≤ 0.5"}, {"variant": "GUUCCGUUGGCGUAAUGGUAACGCGUCUCCCUCCUAAGGAGAGAACUGCGGGUUCCAGUCCUGUACGGAACG", "note": "[A43G G44A G56C C62U]", "yeast fitness": "≤ 0.5"}, {"variant": "GUACCGUUGGCGUGAUGGUAACGCGUCUCCCUCCUAAGGAGAAGACUGCGGGUUUGAGUCCCCUACGGAACG", "note": "[U3A A14G C55U G63C]", "yeast fitness": "≤ 0.5"}, {"variant": "GUUCCGUUGGCGUAAUGCUAACGCCUCUCCCUCCUAAGGAGAAGACUGCGGGUUCGAGUCCCGUACGGAACG", "note": "[G18C G25C]", "yeast fitness": 0.677}, {"variant": "GUUCCGUUGCCGUAAUGGUGACGCGUCUCCCUCCUAAGGAGAGGAUUGCGGGUUCGAGUCCCGUACGGAACG", "note": "[G10C A20G A43G C46U]", "yeast fitness": "≤ 0.5"}]}]}
